# ChEMBL document CHEMBL1130127, “Synthesis, photophysical properties, in vivo photosensitizing efficacy, and human serum albumin binding properties of some novel bacteriochlorins” (J Med Chem, 1997)
# Calls of active or inactive are those of the source. No cut-off for these calls is given here.
# Experiments:
# [1] = tested on: Mus musculus; assay: The compound was tested in vivo for photosensitizing efficacy in DBA/2 Mice transplanted with SMT/F tumors and the activity is expressed as % response at (21-25 days) 3 hours post injection at 2.5 mg/kg concentration; assay type: functional
# In short: (§1)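 Female DBA/2 HA-DD mice, 5-7 weeks old. A 1 mm SMT-F tumor piece from a donor was trocar-implanted subcutaneously in the axilla. At about 5 mm tumor diameter, sensitizer in 1% Tween 80/water was given iv; dose was based on extinction coefficient. At 3 or 24 h after injection, restrained mice had the tumor lit with 135 J/cm2 laser light at the in vivo long-wavelength maximum. Tumor response was followed to day 30; six mice/group.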
# [2] = tested on: Mus musculus; assay: The compound was tested in vivo for photosensitizing efficacy in DBA/2 Mice transplanted with SMT/F tumors and the activity is expressed as % response at (1-5 days) 24 hours post injection at 5.0 mg/kg concentration; No response; assay type: functional, organism-based; design: dose 5 mg/kg; in short: as §1
# [3] = tested on: Mus musculus; assay: The compound was tested in vivo for photosensitizing efficacy in DBA/2 Mice transplanted with SMT/F tumors and the activity is expressed as % response at (1-5 days) 3 hours post injection at 1 mg/kg concentration; assay type: functional; in short: as §1
# [4] = tested on: Mus musculus; assay: The compound was tested in vivo for photosensitizing efficacy in DBA/2 Mice transplanted with SMT/F tumors and the activity is expressed as % response at (1-5 days) 3 hours post injection at 2.5 mg/kg concentration; assay type: functional; in short: as §1
# [5] = tested on: Mus musculus; assay: The compound was tested in vivo for photosensitizing efficacy in DBA/2 Mice transplanted with SMT/F tumors and the activity is expressed as % response at (11-15 days) 24 hours post injection at 5 mg/kg concentration; No response; assay type: functional, organism-based; design: dose 5 mg/kg; in short: as §1
# [6] = tested on: Mus musculus; assay: The compound was tested in vivo for photosensitizing efficacy in DBA/2 Mice transplanted with SMT/F tumors and the activity is expressed as % response at (11-15 days) 3 hours post injection at 1 mg/kg concentration; assay type: functional; in short: as §1
# [7] = tested on: Mus musculus; assay: The compound was tested in vivo for photosensitizing efficacy in DBA/2 Mice transplanted with SMT/F tumors and the activity is expressed as % response at (11-15 days) 3 hours post injection at 2.5 mg/kg concentration; assay type: functional; in short: as §1
# [8] = tested on: Mus musculus; assay: The compound was tested in vivo for photosensitizing efficacy in DBA/2 Mice transplanted with SMT/F tumors and the activity is expressed as % response at (16-20 days) 24 hours post injection at 5 mg/kg concentration; No response; assay type: functional, organism-based; design: dose 5 mg/kg; in short: as §1
# [9] = tested on: Mus musculus; assay: The compound was tested in vivo for photosensitizing efficacy in DBA/2 Mice transplanted with SMT/F tumors and the activity is expressed as % response at (16-20 days) 3 hours post injection at 1 mg/kg concentration; assay type: functional; in short: as §1
# [10] = tested on: Mus musculus; assay: The compound was tested in vivo for photosensitizing efficacy in DBA/2 Mice transplanted with SMT/F tumors and the activity is expressed as % response at (16-20 days) 3 hours post injection at 2.5 mg/kg concentration; assay type: functional; in short: as §1
# [11] = tested on: Mus musculus; assay: The compound was tested in vivo for photosensitizing efficacy in DBA/2 Mice transplanted with SMT/F tumors and the activity is expressed as % response at (26-30 days) 24 hours post injection at 5 mg/kg concentration; No response; assay type: functional, organism-based; design: dose 5 mg/kg
# [12] = tested on: Mus musculus; assay: The compound was tested in vivo for photosensitizing efficacy in DBA/2 Mice transplanted with SMT/F tumors and the activity is expressed as % response at (26-30 days) 3 hours post injection at 1 mg/kg concentration; assay type: functional
# [13] = tested on: Mus musculus; assay: The compound was tested in vivo for photosensitizing efficacy in DBA/2 Mice transplanted with SMT/F tumors and the activity is expressed as % response at (26-30 days) 3 hours post injection at 2.5 mg/kg concentration; assay type: functional
# [14] = tested on: Mus musculus; assay: The compound was tested in vivo for photosensitizing efficacy in DBA/2 Mice transplanted with SMT/F tumors and the activity is expressed as % response at (6-10 days) 24 hours post injection at 5 mg/kg concentration; No response; assay type: functional, organism-based; design: dose 5 mg/kg
# [15] = tested on: Mus musculus; assay: The compound was tested in vivo for photosensitizing efficacy in DBA/2 Mice transplanted with SMT/F tumors and the activity is expressed as % response at (6-10 days) 3 hours post injection at 1 mg/kg concentration; assay type: functional
# [16] = tested on: Mus musculus; assay: The compound was tested in vivo for photosensitizing efficacy in DBA/2 Mice transplanted with SMT/F tumors and the activity is expressed as % response at (6-10 days) 3 hours post injection at 2.5 mg/kg concentration; assay type: functional
# In short: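 SMT-F tumor piece (1 mm) from donor implanted subcutaneously by trocar into axilla of 5–7-week-old female DBA/2 HA-DD mice; treated at ~5 mm diameter. Sensitizer dissolved in 1% Tween 80/water, given iv; 3 h later restrained mouse's tumor illuminated with 135 J/cm2 laser light at in vivo long-wavelength absorption maximum. Tumor response scored over 30 days; six mice/group.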
# [17] = tested on: Mus musculus; assay: The compound was tested in vivo for photosensitizing efficacy in DBA/2 Mice transplanted with SMT/F tumors and the activity is expressed as % response at (21-25 days) 24 hours post injection at 5 mg/kg concentration; No response; assay type: functional, organism-based; design: dose 5 mg/kg; in short: as §1
# [18] = tested on: Mus musculus; assay: The compound was tested in vivo for photosensitizing efficacy in DBA/2 Mice transplanted with SMT/F tumors and the activity is expressed as % response at (21-25 days) 3 hours post injection at 1 mg/kg concentration; assay type: functional; in short: as §1
# [19] = target: T1, Albumin (Homo sapiens, UniProt P02768); assay: Binding affinity against Human serum albumin(Site I).
# In short: (§2)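 Fluorometric titration: HSA and sensitizer fixed at 1 × 10^-6 mol/L. Site probe varied 4 × 10^-7 to 2 × 10^-6 mol/L: DNSA for site I, read at 472 nm; DP for site II, read at 476 nm; excitation 340 nm. Incubated 4 °C, pH 7.0, 4 h, dark. Bound probe taken from standard curves of free probe (water) and HSA-bound probe (2.5 × 10^-5 mol/L HSA).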
# [20] = target: T1, Albumin; assay: Binding affinity against Human serum albumin(Site II).; in short: as §2
# [21] = tested on: Mus musculus; assay: The compound was tested in vivo for photosensitizing efficacy in DBA/2 Mice transplanted with SMT/F tumors and the activity is expressed as % response at (1-5 days) 24 hours post injection at 5 mg/kg concentration; No response; assay type: functional, organism-based; design: dose 5 mg/kg; in short: as §1
# [22] = tested on: Mus musculus; assay: The compound was tested in vivo for photosensitizing efficacy in DBA/2 Mice transplanted with SMT/F tumors and the activity is expressed as % response at (21-25 days) 3 hours post injection at 2.5 mg/kg concentration; No response; assay type: functional, organism-based; design: dose 2.5 mg/kg; in short: as §1
# [23] = tested on: Mus musculus; assay: The compound was tested in vivo for photosensitizing efficacy in DBA/2 Mice transplanted with SMT/F tumors and the activity is expressed as % response at (1-5 days) 3 hours post injection at 2.5 mg/kg concentration; No response; assay type: functional, organism-based; design: dose 2.5 mg/kg; in short: as §1
# [24] = tested on: Mus musculus; assay: The compound was tested in vivo for photosensitizing efficacy in DBA/2 Mice transplanted with SMT/F tumors and the activity is expressed as % response at (1-5 days) 3 hours post injection at 5.0 mg/kg concentration; assay type: functional; in short: as §1
# [25] = tested on: Mus musculus; assay: The compound was tested in vivo for photosensitizing efficacy in DBA/2 Mice transplanted with SMT/F tumors and the activity is expressed as % response at (11-15 days) 3 hours post injection at 2.5 mg/kg concentration; No response; assay type: functional, organism-based; design: dose 2.5 mg/kg; in short: as §1
# [26] = tested on: Mus musculus; assay: The compound was tested in vivo for photosensitizing efficacy in DBA/2 Mice transplanted with SMT/F tumors and the activity is expressed as % response at (11-15 days) 3 hours post injection at 5 mg/kg concentration; assay type: functional; in short: as §1
# [27] = tested on: Mus musculus; assay: The compound was tested in vivo for photosensitizing efficacy in DBA/2 Mice transplanted with SMT/F tumors and the activity is expressed as % response at (16-20 days) 3 hours post injection at 2.5 mg/kg concentration; No response; assay type: functional, organism-based; design: dose 2.5 mg/kg; in short: as §1
# [28] = tested on: Mus musculus; assay: The compound was tested in vivo for photosensitizing efficacy in DBA/2 Mice transplanted with SMT/F tumors and the activity is expressed as % response at (21-25 days) 3 hours post injection at 5 mg/kg concentration; assay type: functional
# [29] = tested on: Mus musculus; assay: The compound was tested in vivo for photosensitizing efficacy in DBA/2 Mice transplanted with SMT/F tumors and the activity is expressed as % response at (26-30 days) 3 hours post injection at 2.5 mg/kg concentration; No response; assay type: functional, organism-based; design: dose 2.5 mg/kg
# [30] = tested on: Mus musculus; assay: The compound was tested in vivo for photosensitizing efficacy in DBA/2 Mice transplanted with SMT/F tumors and the activity is expressed as % response at (26-30 days) 3 hours post injection at 5 mg/kg concentration; assay type: functional
# [31] = tested on: Mus musculus; assay: The compound was tested in vivo for photosensitizing efficacy in DBA/2 Mice transplanted with SMT/F tumors and the activity is expressed as % response at (6-10 days) 3 hours post injection at 2.5 mg/kg concentration; No response; assay type: functional, organism-based; design: dose 2.5 mg/kg
# [32] = tested on: Mus musculus; assay: The compound was tested in vivo for photosensitizing efficacy in DBA/2 Mice transplanted with SMT/F tumors and the activity is expressed as % response at (6-10 days) 3 hours post injection at 5 mg/kg concentration; assay type: functional
# [33] = tested on: Mus musculus; assay: The compound was tested in vivo for photosensitizing efficacy in DBA/2 Mice transplanted with SMT/F tumors and the activity is expressed as % response at (16-20 days) 3 hours post injection at 5 mg/kg concentration; assay type: functional; in short: as §1
# T1 sequence (P02768 whole entry): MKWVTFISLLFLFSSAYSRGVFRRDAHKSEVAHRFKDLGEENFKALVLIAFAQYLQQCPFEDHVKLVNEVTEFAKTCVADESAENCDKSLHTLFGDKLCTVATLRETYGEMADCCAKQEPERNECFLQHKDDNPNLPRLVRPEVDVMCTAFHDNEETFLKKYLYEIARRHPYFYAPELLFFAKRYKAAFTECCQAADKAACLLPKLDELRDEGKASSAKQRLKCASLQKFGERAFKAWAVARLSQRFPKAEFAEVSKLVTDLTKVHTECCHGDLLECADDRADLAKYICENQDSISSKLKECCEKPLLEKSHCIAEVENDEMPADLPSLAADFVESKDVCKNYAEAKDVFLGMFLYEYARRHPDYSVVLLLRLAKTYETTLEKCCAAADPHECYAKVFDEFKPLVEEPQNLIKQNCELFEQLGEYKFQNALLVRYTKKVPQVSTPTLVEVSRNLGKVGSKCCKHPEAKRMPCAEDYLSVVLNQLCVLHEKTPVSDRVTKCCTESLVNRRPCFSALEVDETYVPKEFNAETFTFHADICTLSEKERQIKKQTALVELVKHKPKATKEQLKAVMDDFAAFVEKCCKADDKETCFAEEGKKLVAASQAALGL
structure (smiles),measurement,setting,value
CCc1c(C)c2[nH]c1cc1[nH]c(cc3nc4c(c5nc(c2C=O)[C@@H](C)[C@@H]5CCC(=O)NC(CC(=O)OC(C)(C)C)C(=O)OC(C)(C)C)CCC4=C3C)C(=O)C1(C)CC (some centres undefined),Response,[1],60%
same,Response,[2],inactive
same,Response,[3],100%
same,Response,[4],100%
same,Response,[5],inactive
same,Response,[6],60%
same,Response,[7],60%
same,Response,[8],inactive
same,Response,[9],60%
same,Response,[10],60%
same,Response,[11],inactive
same,Response,[12],50%
same,Response,[13],60%
same,Response,[14],inactive
same,Response,[15],80%
same,Response,[16],100%
same,Response,[17],inactive
same,Response,[18],50%
same,Binding constant,[19],500000 l M-1
same,Binding constant,[20],500000 l M-1
CCc1c(C)c2[nH]c1cc1[nH]c(cc3nc4c(c5nc(c2C=O)[C@@H](C)[C@@H]5CCC(=O)NC(CC(=O)OC(C)(C)C)C(=O)OC(C)(C)C)CCC4=C3C)C(O)(CC)C1(C)O (some centres undefined),Response,[21],inactive
same,Response,[22],inactive
same,Response,[23],inactive
same,Response,[24],100%
same,Response,[5],inactive
same,Response,[25],inactive
same,Response,[26],100%
same,Response,[8],inactive
same,Response,[27],inactive
same,Response,[28],50%
same,Response,[11],inactive
same,Response,[29],inactive
same,Response,[30],50%
same,Response,[14],inactive
same,Response,[31],inactive
same,Response,[32],100%
same,Response,[33],80%
same,Response,[17],inactive
same,Binding constant,[19],500000 l M-1
